Tests used:
[1] = system: HeLa; experiment: Antiproliferative activity, HeLa cells; format: cell-based; conditions: read-out: HeLa IC50
Procedure, shortened: (§1)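 Cells seeded at 1000 per well in RPMI-1640 with 10% FBS and left 24 h before adding diluted test compound. After 96 h exposure, viability was read by CellTiter-Glo luminescence. Readings were normalised as % of untreated cells and IC50 derived. n = 3, values averaged.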

[2] = system: HepG2; experiment: Antiproliferative activity, HepG2 cells; format: cell-based; conditions: read-out: HepG2 IC50
Procedure, shortened: as §1

- IC50 [1]: 17 nM
- IC50 [2]: 24 nM
SMILES: CN1CCC(NC2CCc3[nH]c4c(C(N)=O)ccc(-c5ccccc5Cl)c4c3C2)CC1 (centres unmarked) [WJ0909]
